The record followed here is ChEMBL document CHEMBL3871300, “Synthesis and evaluation of the anti-proliferative activity of diaryl-3-pyrrolin-2-ones and fused analogs” (Bioorg Med Chem Lett, 2017).

Structures are written as SMILES. pIC50: −log10 of the molar value.

Usually pIC50 stands for the negative decadic logarithm of the IC50, by convention in mol/L. A high value points to a low IC50.

The first test is described as follows: Antiproliferative activity against human U937 cells after 48 hrs by MTT assay. The format is functional, cell-based. The settings on record: U-937, 48 h. The gist of the method:
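Human promonocytic U-937 cells exposed to compound for 48 h, then MTT added as an indirect viability read-out via mitochondrial activity. IC50 taken as the concentration reducing viability to 50% of mock-treated cells. Values averaged from at least three independent runs, each with eight replicates, with standard errors; n gives the number of independent runs.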
In the case of `Cn1cc(C2=CC(=O)NC2)c2ccccc21`, the pIC50 is < 4.00.
Same read-out and setting: in the case of `COc1ccc(C2=C(c3cn(C)c4ccccc34)C(=O)NC2)cc1OC` it was 5.00; in that of `COc1cc(C2=CC(=O)NC2)cc(OC)c1OC`, < 4.00; in that of `COc1cc(C2=C(c3ccccc3)CNC2=O)cc(OC)c1OC`, 4.48.
In the case of `COc1ccc(C2=C(c3ccc(OC)cc3)C(=O)NC2)cc1`, the pIC50 was 4.89.
Still for that read-out and setting: in the case of `COc1ccc(C2=C(c3ccc(OC)c(OC)c3)C(=O)NC2)cc1OC` it was 4.24; in that of `COc1cc(C2=C(c3cc(OC)c(OC)c(OC)c3)C(=O)NC2)cc(OC)c1OC`, 4.96; in that of `Cn1cc(C2=C(c3ccccc3)CNC2=O)c2ccccc21`, < 4.00.
Still for that read-out and setting: then `COc1ccc(C2=CC(=O)NC2)cc1OC`, with < 4.00; and `COc1cc(C2=C(c3cn(C)c4ccccc34)C(=O)NC2)cc(OC)c1OC`, with 4.42; and `COc1ccc(C2=C(c3cn(C)c4ccccc34)CNC2=O)cc1OC`, with < 4.00.
As to `COc1cc2c3c(c4c5ccccc5n(C)c4c2cc1OC)C(=O)NC3`, the negative logarithm of the IC50 (pIC50) was 4.32.
Same read-out and setting: in the case of `COc1cc(C2=C(c3ccccc3)C(=O)NC2)cc(OC)c1OC` it was 4.08; in that of `COc1cc2c3c(c4cc(OC)c(OC)cc4c2cc1OC)C(=O)NC3`, < 4.00.

A short description of the next test: Cytotoxicity against human U937 cells assessed as cell viability at antiproliferative IC50 after 48 hrs by trypan exclusion assay. The format is functional, U-937.
Details: not given
Consider `COc1ccc(C2=C(c3cn(C)c4ccccc34)C(=O)NC2)cc1OC`, for which the Activity came out at 61%.
`COc1cc(C2=C(c3cc(OC)c(OC)c(OC)c3)C(=O)NC2)cc(OC)c1OC`: the Activity is given as 51%.
